These results are taken from ChEMBL document CHEMBL1126585, “Effect of N-methyl substitution of the peptide bonds in luteinizing hormone-releasing hormone agonists” (J Med Chem, 1993).

For series [1], the species on record is Rattus norvegicus. Kind of series: In vitro for LH release inhibition from cultured rat pituitary cells, activity is expressed as pA2 value. In kind it is functional, cell-based. The note with it: Pituitary gland cell, read-out: pA2 (converted). The procedure, abridged:
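Cultured rat pituitary cells releasing LH in response to agonist; pA2 = negative log of antagonist concentration requiring 2-fold more agonist for LH release.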

Series [2] is described as follows: Clearance in rat after iv dose (100 ug/kg). Type of series: ADME, organism-based. The note with it: in vivo, 0.1 mg/kg. The procedure, abridged:
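Castrate male rats given 100 μg/kg iv bolus; blood sampled over 6 h with EDTA anticoagulant. Plasma levels by RIA with antibody recognizing C-terminal Leu-Arg-Pro-NHEt or Leu-Arg-Pro-GlyNH₂ (rabbit antisera C-402 with [125I-Tyr⁵]leuprolide tracer, or 5328W with [125I-Tyr⁵,DLys⁶]LHRH). AUC by trapezoidal rule; whole-body clearance = dose/AUC, mL/min per kg.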

The subject of another series is chymotrypsin. Kind of series: Chymotrypsin degradation half-life was determined. Type of series: ADME.
For series [3], the species on record is Rattus norvegicus. As to the kind of experiment: Intestinal stability against rat jejunum sac, activity is expressed as T1/2. Type of series: functional. The procedure, abridged:
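Rat jejunal sac in vitro; T1/2 taken as time, in min, for lumenal compound concentration to fall by 50%.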

For series [4], the species on record is Rattus norvegicus. As to the kind of experiment: Tested in vitro for LH release from cultured rat pituitary cells, activity is expressed as pD2 value. Type of series: functional, Pituitary gland cell. In a few lines:
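Cultured rat pituitary cells; LH release measured across agonist concentrations; pD2 = negative log of agonist concentration giving 50% of maximal LH release.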

One may read the clearance as the volume of plasma or blood freed of the substance per unit of time. Lower therefore signals inefficient removal. Broadly, the half-life is the time needed for the level to fall by half in the phase considered.

`CC(C)C[C@H](NC(=O)[C@@H](Cc1ccc2ccccc2c1)NC(=O)[C@H](Cc1ccc(O)cc1)NC(=O)[C@H](CO)NC(=O)[C@H](Cc1c[nH]c2ccccc12)NC(=O)[C@H](Cc1c[nH]cn1)NC(=O)[C@@H]1CCC(=O)N1)C(=O)N(C)[C@@H](CCCN=C(N)N)C(=O)N1CCC[C@H]1C(=O)NCC(N)=O`: in the series filed under Rattus norvegicus [1], the Kb was 0.0112 µM. The clearance in series [2] was 0.232 L/h/kg.

As for `CCNC(=O)[C@@H]1CCCN1C(=O)[C@H](CCCN=C(N)N)NC(=O)[C@H](CC(C)C)NC(=O)[C@@H](CC(C)C)NC(=O)[C@H](Cc1ccc(O)cc1)NC(=O)[C@H](CO)NC(=O)[C@H](Cc1cccc2ccccc12)N(C)C(=O)[C@H](Cc1c[nH]cn1)NC(=O)[C@@H]1CCC(=O)N1`, in the series filed under Rattus norvegicus [1], the Kb was 0.257 µM. Moreover, the half-life with chymotrypsin was over 60 min. In series [2], the clearance is 0.867 L/h/kg. The compound further returned a T1/2 in the series filed under Rattus norvegicus [3] of 44 min.

Take `CCNC(=O)[C@@H]1CCCN1C(=O)[C@H](CCCN=C(N)N)NC(=O)C(CC(C)C)NC(=O)C(CC(C)C)NC(=O)[C@H](Cc1ccc(O)cc1)NC(=O)[C@H](CO)NC(=O)[C@H](Cc1c[nH]c2ccccc12)NC(=O)[C@H](Cc1ccccc1)N(C)C(=O)[C@@H]1CCC(=O)N1` (stereo in doubt): the Kb in the series listed under Rattus norvegicus [1] was 0.0295 µM. Also, the half-life with chymotrypsin came out at 6 min. The same compound gave a clearance in series [2] of 1.86 L/h/kg. The compound also gave a T1/2 in the series listed under Rattus norvegicus [3] of 18 min.

Consider `CCNC(=O)[C@@H]1CCCN1C(=O)[C@H](CCCN=C(N)N)NC(=O)[C@H](CC(C)C)NC(=O)[C@@H](Cc1c[nH]c2ccccc12)NC(=O)[C@H](Cc1ccc(O)cc1)NC(=O)[C@H](CO)NC(=O)[C@H](Cc1c[nH]c2ccccc12)NC(=O)[C@H](Cc1cnc[nH]1)N(C)C(=O)[C@@H]1CCC(=O)N1`, for which the Kb in the series listed under Rattus norvegicus [1] is 0.0055 µM. The compound also came in with a clearance in series [2] of 0.984 L/h/kg.

The compound `CC(C)C[C@H](NC(=O)[C@@H](CC(C)C)NC(=O)[C@H](Cc1ccc(O)cc1)NC(=O)[C@H](CO)NC(=O)[C@H](Cc1c[nH]c2ccccc12)NC(=O)[C@H](Cc1c[nH]cn1)NC(=O)[C@@H]1CCC(=O)N1)C(=O)N[C@@H](CCCN=C(N)N)C(=O)N1CCC[C@H]1C(=O)N(C)CC(N)=O` displayed a half-life in the series on chymotrypsin of 1 min. The compound further returned a clearance in series [2] of 0.586 L/h/kg. Moreover, in the series filed under Rattus norvegicus [4], the pD2 was determined as 8.73. Moreover, in the series filed under Rattus norvegicus [3], the T1/2 was determined as 8.4 min.

Regarding `CC(C)C[C@H](NC(=O)[C@@H](Cc1ccc2ccccc2c1)NC(=O)[C@H](Cc1ccc(O)cc1)NC(=O)[C@H](CO)NC(=O)[C@H](Cc1c[nH]c2ccccc12)NC(=O)[C@H](Cc1ccccc1)N(C)C(=O)[C@@H]1CCC(=O)N1)C(=O)N[C@@H](CCCN=C(N)N)C(=O)N1CCC[C@H]1C(=O)NCC(N)=O`, the Kb in the series listed under Rattus norvegicus [1] is 0.00158 µM.
